Assay: Toxicity liver stage against HepG2, at 10uM
Format: cell-based
Design: test concentration 10 uM, cell line HepG2-A16-CD81EGFP
Details: human, HepG2-A16-CD81EGFP cells; read-out: INHIBITION
Outline: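 Uninfected HepG2-A16-CD81EGFP cells, 3 × 10^3 per well, 1536-well, plated on prespotted compound at 10 μM final, parasite-free screening media added to match infected plates; puromycin 10 μM positive, DMSO 0.5% negative; run in parallel with 48 h PbLuc assay at 37 °C, 5% CO2; viability by CellTiter-Glo luminescence, normalized to controls.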

Point of comparison: `CCc1ccc(-n2nnc(C(=O)O)c2-c2ccccn2)cc1`, cytotoxicity at 10 µM -1.92%. Against it:
- O=C(O)c1ccnc(SCC(=O)c2ccccc2)c1 — lower, -3.78%
- Cc1ccc(CN2C[C@H]3CN(C(=O)c4ccno4)CCN3C2=O)cc1 — lower, -2.07%
- CSCC[C@@H](CO)NC(=O)c1sc(-c2ccccc2Cl)nc1C — higher, 14.3%
- Cc1[nH]nc(-c2ccc(F)cc2)c1CC(=O)NCC1CCOCC1 — higher, -0.707%
- CCNC(=O)c1cc2n(n1)CCCO2 — higher, 1.25%
- O=C(NCC(O)c1ccoc1)Nc1c(F)cccc1F (stereo not given) — lower, -5.86%
- CCOC(=O)N1CCNC(c2cccs2)C1 (stereo not given) — lower, -147%
- Cn1cc(N2C[C@@H]3CN(S(=O)(=O)C4CC4)C[C@@H]3C2=O)cn1 — higher, 1.86%
- COCCO[C@H]1CCN(Cc2cnn(C)c2)[C@H]1Cc1cccnc1 — higher, 0.793%
- CNC(=O)c1cc2c(nc1NCC1CC1)CCNCC2 — higher, -0.966%
- COC(=O)CC1CCN(C(=O)c2ccccc2-n2nnnc2C)CC1 — lower, -7.27%
- OCCNc1nc(NCCc2ccccc2)nc2nccnc12 — higher, 5.91%
- CCCS(=O)(=O)Nc1ccc2c(c1)OCC(C)(C)C(=O)N2C — lower, -10.8%
- CCc1c(C)nc2n(c1=O)CC(C(=O)Nc1nc3c(s1)CCCC3)CS2 (stereo not given) — higher, 2.17%
- COCCN(Cc1ccoc1)C(=O)c1cccnc1SC — higher, 12.4%
- O=C(Cn1cc(C(=O)O)ccc1=O)Nc1ccc(Cl)cc1F — lower, -6.94%
- Cc1c[nH]c(C2CCCN(C(=O)CCc3c(C)n[nH]c3C)C2)n1 (stereo not given) — higher, 4.88%
- CN1CCCCC1CC(=O)Nc1ccc2ncn(C)c2c1 (stereo not given) — higher, 4.18%
- Cc1cc(NCC2CCCCC2)n2ncnc2n1 — lower, -2.1%
- O=S(=O)(Nc1ccc(N2CCOCC2)cn1)c1ccc(F)cc1 — lower, -6.64%
- COc1cccc(CN(C)CCCn2cnc3c(N)ncnc32)c1 — lower, -2.63%
- O=S(=O)(N1CCCCCC1)N1CCCN(CC2CCCO2)CC1 (stereo not given) — higher, 0.863%
- Cc1nc(CNC2(C(=O)OC(C)(C)C)CCCC2)oc1C — higher, -0.457%
- CCOCCN1CCN(CC(=O)NC2(C#N)CCCC2)CC1C (stereo not given) — higher, 5.33%
- OC1(CNc2ccc(Br)cn2)CCOCC1 — higher, 6.91%
- Cc1ccc(C(=O)NC2CCCN(CC(N)=O)C2)c(=O)[nH]1 (stereo not given) — higher, 0.601%
- CS(=O)(=O)NCc1cccc(COC2CCCCC2)c1 — higher, 3.12%
- COCc1ccccc1C(=O)OCc1noc(C)n1 — higher, 7.01%
- CCOc1ccc(Cl)c(C(=O)NC(C(N)=O)c2ccccc2)n1 (stereo not given) — higher, -0.425%
- Cc1cc(CN(C)CC2CC(C3CCCCC3)=NO2)no1 (stereo not given) — higher, 22.4%
- CS(=O)(=O)c1ccc2c(c1)N(C(=O)c1cccc(F)c1)CCC2 — higher, 8.05%
- CCc1noc(C)c1C(=O)N1CCN(c2nc(C)cc(OC)n2)CC1 — lower, -13.8%
- O=C(Cc1csc(-c2ccccn2)n1)NCCCN1CCCCCC1=O — higher, 1.16%
- Cc1cc(C)cc(NC(=O)Cc2c(C)nc3c(c2C)c(=O)[nH]n3C)c1 — higher, 10.6%
- CCc1nnc(CN2CCN(C(C)=O)CC2)o1 — higher, 4.39%
- COCCOCC(C)NC(=O)COc1nn(C)c2nc(C)cc(C)c12 (stereo not given) — lower, -3.85%
- CCc1n[nH]c(C2CN(C(=O)Cc3ccc(C)nc3)CCO2)n1 (stereo not given) — higher, 6.97%
- O=C(NCCc1nnc2n1CCC2)NCC1(c2ccc(F)cc2)CC1 — lower, -2.23%
- CC(C)n1cc(CN2CCCN(C(=O)c3cccnc3O)CC2)cn1 — higher, 4.29%
- CN(Cc1ccc2c(c1)OCO2)Cc1nc(Cc2ccccc2)no1 — lower, -2.59%
- CC(C)(C)c1cc(NC(=O)CN2CCCC2Cn2cncn2)on1 (stereo not given) — higher, 5.91%
- CC(C)CC(NC(=O)c1ccn(C)c(=O)c1)c1ccccc1 (stereo not given) — lower, -6.76%
- COCCSc1ccc(C(C)NC(=O)Nc2cccnc2)cc1 (stereo not given) — higher, 12.3%
- CC(C)N(Cc1ccc(Cl)c(Cl)c1)C(=O)Cn1cncn1 — higher, 4.19%
- O=C(NCCC(=O)N1CCCC1)c1ccc(SCc2cccnc2)cc1 — higher, 8.95%
- Cc1ccc(C)c(CN(C)Cc2nnc3ccccn23)c1 — lower, -10.5%
- Cc1csc(C2(NCC(O)COC(C)C)CCCC2)n1 (stereo not given) — higher, 4.53%
- CCN(CC)CC(=O)NCCc1csc(N2CCCC2)n1 — higher, 8.55%
- c1cc(CNCc2ccnc(N3CCOCC3)c2)c2c(c1)OCCO2 — lower, -4.66%
- CN(CC1CCCCO1)C(=O)c1ccnc(OC2CCC2)c1 (stereo not given) — lower, -7.63%
- CC(C)c1nc(C(=O)N2CCOCC2CC(=O)c2ccco2)c[nH]1 (stereo not given) — higher, 0.769%
- O=C(CCc1nccs1)N1CCC(N2CCNC2=O)CC1 — lower, -9.86%
- Cc1nc(C)n(CC2CCCN2CC(=O)NCCc2ccccc2)n1 (stereo not given) — lower, -16.5%
- Cc1cnc(CNC(=O)[C@@]23CCO[C@@H]2CCN(c2ncccn2)C3)cn1 — lower, -100%
- O=C(c1cocn1)N1C[C@H]2CCC[C@@]2(COCc2cccnc2)C1 — higher, 7.35%
- COCCN1C[C@H]2[C@@H](C1)N(C(=O)c1cccc(OC)c1)CC[C@H]2OC — higher, 3.56%
- CC(C)C1CN(c2ncccn2)CCC(=O)N1CC1CC1 (stereo not given) — higher, 0.0666%
- Fc1cccnc1Oc1cc(F)c(CN2CCCC2)c(F)c1 — lower, -7.32%
- O=C(c1ccc(-c2cccc3c2CCNC3)o1)N1CCCC1 — higher, 3.34%
- c1c(-c2nc(CN3CCOCC3)no2)nnn1CC1CCCCC1 — higher, 3.15%
- Cc1cc(C)n(CC(C)NC(=O)c2cc(C(C)C)on2)n1 (stereo not given) — higher, 0.5%
- Cc1nc[nH]c1C(=O)N1CCCC2(C1)C(=O)N(C)c1ccccc12 (stereo not given) — lower, -6.01%
- OC1(CNCCN2CCCc3ccccc32)CCNC1 (stereo not given) — higher, 7.03%
- Cc1nn(C)cc1-c1ccnc(N2CCN(c3ccccc3)C(=O)C2)n1 — lower, -7.57%
- COCCC(=O)N1CCCC(CCC(=O)NCc2cccc(OC)c2)C1 (stereo not given) — higher, 23.1%
- Cc1ccc(C(C(=O)N2CCN(C(=O)c3ccc[nH]3)CC2)N(C)C)cc1 (stereo not given) — lower, -10.7%
- Cc1noc(C)c1CCCNC(=O)C1CCN(C(=O)C2CC2)CC1 — higher, 1.23%
- CCc1nc(C)c(CNC(=O)CCCN2CCCCC2)s1 — lower, -4.65%
- Cc1cc(CN2CCC(C3CCN(CCc4ccccc4)CC3)C2)[nH]n1 (stereo not given) — higher, 9.2%
- COc1cc(-c2nccn2CCn2cccn2)cc2c1OCO2 — lower, -3.81%
- C[C@@H]1CN(C(=O)C2(Cn3cccn3)CC2)C[C@@]1(O)C1CCC1 — higher, 1.56%
- Cc1ccccc1N1CCN(C(=O)CSc2ccncc2)CC1=O — higher, 6.71%
- COc1ccc(S(=O)(=O)N[C@H]2CN(C(C)=O)C[C@@H]2C2CC2)cc1C — higher, 4.57%
- OCC1(CC2CC2)CCCN(Cc2cnc(N3CCOCC3)nc2)C1 (stereo not given) — higher, -0.274%
- CCN(Cc1cnn(CC)c1)C(=O)CN1C(=O)CCc2ccccc21 — lower, -2.17%
- CCN(CCn1cccn1)C(=O)CN1C(=O)OC[C@@H]1c1ccccc1 — lower, -12.1%
- COCCN1CCCC2(CCN(Cc3noc(C4CCCC4)n3)C2)C1=O (stereo not given) — higher, 3.96%
- CCC1(CO)CCN(C(=O)c2cc(COc3ccccc3F)[nH]n2)CC1 — higher, 4.45%
- CCCn1cnnc1CNC(=O)C1COc2c(cccc2OC)C1 (stereo not given) — higher, -1.26%
- Cn1ccnc1CN1CCC(CCC(=O)Nc2ccccc2Cl)CC1 — lower, -3.73%
- CC(CO)CN(Cc1ccccc1)Cc1c[nH]cn1 (stereo not given) — higher, 6.04%
- CN(C)C(=O)c1nc(CN2CC(Cc3ccccc3)CC2=O)no1 (stereo not given) — higher, -0.849%
- CC(C)OCCCNC(=O)[C@@]12CNC[C@@H]1CN(S(C)(=O)=O)C2 — higher, 6.99%
- CN(Cc1ncc[nH]1)C(=O)C(C)(C)NC(=O)c1cccs1 — higher, 11.6%
- CC(=O)N[C@@H]1CN(C(=O)c2csc(C(C)C)n2)C[C@H]1C(C)C — lower, -6.71%
- O=C(CCN1CCOC(CNc2cccnn2)C1)NC1CCCCC1 (stereo not given) — higher, 3.09%
- O=C(c1cc(C2CC2)[nH]n1)N1CCN(Cc2ccc3c(c2)OCO3)CC1 — lower, -2.32%
- CCNC(=O)NC(=O)CNC(C)(C)c1ccc2c(c1)OCCO2 — lower, -19.7%
- COc1c(CNCc2ccnc(N(C)C)c2)c(C(C)C)nn1C — lower, -6.3%
- CCc1nnc2n1CCN(Cc1ncc(-c3ccccc3)o1)C2 — lower, -3.98%
- c1ccc(Cn2cc(CNCC3CNc4ccnn4C3)cn2)cc1 (stereo not given) — lower, -11.6%
- N#Cc1ccc(OCCN2CCc3cncnc3C2)cc1 — lower, -9.96%
- Cc1noc(C)c1CS(=O)(=O)CC(=O)N1CCc2sccc2C1 — lower, -17%
- Cc1csc(N2CCCN(CCC(=O)NC(N)=O)CC2)n1 — lower, -24.2%
- O=C(NCc1ccc(-n2cncn2)nc1)c1cc(Cl)c2c(c1)OCCO2 — lower, -16.5%
- COc1ccc(CNC(=O)Nc2cccnc2OC)cc1O — lower, -26.3%
- CN(Cc1ccc(-n2cccn2)cc1)CC1CCCN1c1cccnn1 (stereo not given) — lower, -3.98%
- Cc1cnn(CC2CCCN2C(=O)CCc2ccc3c(c2)OCO3)c1 (stereo not given) — lower, -19%
- Cc1noc(C)c1C(=O)N1CCCN(Cc2cscn2)CC1 — higher, -1.56%
- Cn1cc(CN2CCC(F)(F)C3(CCN(c4ncccn4)C3)C2)cn1 (stereo not given) — higher, -0.58%
- O=C(c1cccnc1)N1Cc2nccn2CC(COc2cccnc2)C1 (stereo not given) — higher, 4.01%
- CCN1CC2(CC1=O)CN(Cc1cnn(C)c1)CCN(C(=O)C(C)C)C2 (stereo not given) — lower, -15%
- O=C(Nc1cnccn1)[C@@H]1COC[C@H]2CN(C3CCCC3)C[C@H]21 — lower, -21.9%
- CCS(=O)(=O)N1Cc2ncn(CC3CC3)c2C(COCC2CC2)C1 (stereo not given) — higher, 0.822%
- CC(C)OCc1ncn2c1CN(Cc1ccc(F)cc1)CCC2 — higher, 1.39%
- CC(C)CS(=O)(=O)N1C[C@@H]2C[C@H](C(=O)NCc3ccccc3)[C@H](C1)O2 — higher, 8.24%
- O=c1[nH]c2cn(-c3ccc(F)cc3)c(=O)n2n1Cc1cccc(Cl)c1 — higher, 6.59%
- O=C(Nc1cccnc1)[C@H]1C[C@H]2CN(C(=O)NC3CCCC3)C[C@@H]1O2 — higher, 2.96%
- CCOC(=O)N1CCC(n2cc3[nH]cccc-3c2=O)CC1 — higher, 3.6%
